{
  "source": "ChEMBL document CHEMBL4052618",
  "about": "“Design, synthesis, SAR discussion, in vitro and in vivo evaluation of novel selective EGFR modulator to inhibit L858R/T790M double mutants” (Eur J Med Chem, 2017)",
  "key": {"[1]": {"experiment": "Cmax in Sprague-Dawley rat at 10 mg/kg, po administered via gavage after 24 hrs by LC-MS/MS analysis", "format": "ADME, organism-based", "parameters": "dose 10 mg/kg, route oral", "details": "in vivo", "in_short": "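Male Sprague-Dawley rats (200-240 g) received 1 mg/kg by tail-vein injection in 2% DMSO, 20% PEG400 and 78% buffered saline, or 10 mg/kg by oral gavage in 0.5% methylcellulose. Orbital sinus blood was drawn into heparinized tubes at 2, 5, 15 and 30 min and at 1, 2, 4, 8, 12 and 24 h, then centrifuged. Plasma was measured by LC/MS/MS in SRM mode, with non-compartmental analysis.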"}, "[2]": {"biological_target": "Tyrosine-protein kinase TXK (Homo sapiens) (UniProt P42681)", "sequence (P42681 whole entry)": "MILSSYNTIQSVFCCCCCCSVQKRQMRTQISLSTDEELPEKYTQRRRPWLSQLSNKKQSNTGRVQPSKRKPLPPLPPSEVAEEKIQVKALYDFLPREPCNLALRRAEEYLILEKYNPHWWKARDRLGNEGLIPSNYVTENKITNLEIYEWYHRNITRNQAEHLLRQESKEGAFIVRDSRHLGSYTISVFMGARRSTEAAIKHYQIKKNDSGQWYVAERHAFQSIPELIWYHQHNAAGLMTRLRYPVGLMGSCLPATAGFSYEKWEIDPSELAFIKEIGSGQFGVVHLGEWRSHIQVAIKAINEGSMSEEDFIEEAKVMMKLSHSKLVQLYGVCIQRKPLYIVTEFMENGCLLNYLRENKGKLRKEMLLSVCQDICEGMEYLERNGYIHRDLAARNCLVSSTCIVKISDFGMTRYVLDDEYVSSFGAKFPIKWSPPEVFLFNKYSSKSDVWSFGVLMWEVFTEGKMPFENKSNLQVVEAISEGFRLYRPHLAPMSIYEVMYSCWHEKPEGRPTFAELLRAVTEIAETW", "experiment": "Inhibition of TXK (unknown origin) at 1 uM relative to control"}, "[3]": {"biological_target": "Insulin receptor (Homo sapiens) (UniProt P06213)", "experiment": "Inhibition of INSR (unknown origin) at 1 uM relative to control"}, "[4]": {"biological_target": "Inhibitor of nuclear factor kappa-B kinase subunit beta (Homo sapiens) (UniProt O14920)", "experiment": "Inhibition of IKBKB (unknown origin) at 1 uM relative to control"}, "[5]": {"system": "RAF proto-oncogene serine/threonine-protein kinase (Homo sapiens), P04049 [Y340D,Y341D]", "experiment": "Inhibition of RAF1 Y340D/Y341D double mutant (unknown origin) at 1 uM relative to control"}, "[6]": {"experiment": "Intrinsic clearance in rat liver microsomes", "format": "ADME, microsome", "details": "read-out: CLH"}, "[7]": {"biological_target": "Insulin-like growth factor 1 receptor (Homo sapiens) (UniProt P08069)", "experiment": "Inhibition of IGF1R (unknown origin) at 1 uM relative to control"}, "NCI-H1975 [8]": {"system": "NCI-H1975", "experiment": "In vivo anti tumor activity against human NCI-H1975 cells xenografted in nude C.B-17 SCID mouse model assessed as relative tumor volume at 20 mg/kg, ig for 18 days measured twice a week relative to control", "format": "functional", "in_short": "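C.B-17 SCID mice received s.c. inoculation of 5 × 10^6 H1975 cells. At 100-150 mm3 they were randomized (n = 9 per group) and dosed intragastrically once daily for 18 days, with PBS as the control. Tumors were measured by caliper twice weekly, with V = length × width²/2. RTV = V/V0, and T/C% = treated mean RTV / control mean RTV × 100.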"}, "[9]": {"biological_target": "Cyclin-dependent kinase 1/cyclin B1 (Homo sapiens) (UniProt P06493+P14635)", "experiment": "Inhibition of CDK1/cyclin B (unknown origin) at 1 uM relative to control", "format": "protein-complex assay"}, "[10]": {"experiment": "Half life in rat liver microsomes", "format": "ADME, microsome"}, "[11]": {"biological_target": "Cytoplasmic tyrosine-protein kinase BMX (Homo sapiens) (UniProt P51813)", "sequence (P51813 whole entry)": "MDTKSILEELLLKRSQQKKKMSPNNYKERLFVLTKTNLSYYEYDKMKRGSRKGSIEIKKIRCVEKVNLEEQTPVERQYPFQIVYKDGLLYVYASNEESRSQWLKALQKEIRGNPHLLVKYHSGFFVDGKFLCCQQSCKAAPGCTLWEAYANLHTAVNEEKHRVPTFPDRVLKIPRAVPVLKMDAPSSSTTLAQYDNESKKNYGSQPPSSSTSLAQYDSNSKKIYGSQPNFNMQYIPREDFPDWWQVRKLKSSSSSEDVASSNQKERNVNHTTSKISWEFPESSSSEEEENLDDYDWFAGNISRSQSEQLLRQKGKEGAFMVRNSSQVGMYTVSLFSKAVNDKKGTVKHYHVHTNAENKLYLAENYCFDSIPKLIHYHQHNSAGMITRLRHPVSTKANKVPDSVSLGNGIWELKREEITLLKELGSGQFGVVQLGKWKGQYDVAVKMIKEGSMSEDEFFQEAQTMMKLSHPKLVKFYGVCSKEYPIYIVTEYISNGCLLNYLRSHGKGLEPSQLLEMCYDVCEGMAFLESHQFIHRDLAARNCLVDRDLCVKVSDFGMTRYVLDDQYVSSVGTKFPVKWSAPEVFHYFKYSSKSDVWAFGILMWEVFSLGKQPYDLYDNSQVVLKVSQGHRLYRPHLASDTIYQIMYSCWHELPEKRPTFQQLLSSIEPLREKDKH", "experiment": "Inhibition of BMX (unknown origin) at 1 uM relative to control"}, "NCI-H1975 [12]": {"system": "NCI-H1975", "experiment": "In vivo anti tumor activity against human NCI-H1975 cells xenografted in nude C.B-17 SCID mouse model assessed as tumor growth inhibition at 5 mg/kg, ig for 18 days measured twice a week relative to control", "format": "functional", "details": "NCI-H1975, po, 432 h, read-out: TGI", "in_short": "(§1)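 H1975 s.c. xenografts (5 × 10^6 cells) were grown in C.B-17 SCID mice and randomized at 100-150 mm3 (n = 9). Mice were dosed intragastrically once daily for 18 days against a PBS control. TGI% = (TWcontrol − TWtreatment)/TWcontrol × 100, where TW is the mean tumor weight on day 18.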"}, "[13]": {"biological_target": "cGMP-dependent protein kinase 1 (Homo sapiens) (UniProt Q13976)", "experiment": "Inhibition of PRKG1 (unknown origin) at 1 uM relative to control"}, "[14]": {"biological_target": "Mast/stem cell growth factor receptor Kit (Homo sapiens) (UniProt P10721)", "sequence (P10721 whole entry)": "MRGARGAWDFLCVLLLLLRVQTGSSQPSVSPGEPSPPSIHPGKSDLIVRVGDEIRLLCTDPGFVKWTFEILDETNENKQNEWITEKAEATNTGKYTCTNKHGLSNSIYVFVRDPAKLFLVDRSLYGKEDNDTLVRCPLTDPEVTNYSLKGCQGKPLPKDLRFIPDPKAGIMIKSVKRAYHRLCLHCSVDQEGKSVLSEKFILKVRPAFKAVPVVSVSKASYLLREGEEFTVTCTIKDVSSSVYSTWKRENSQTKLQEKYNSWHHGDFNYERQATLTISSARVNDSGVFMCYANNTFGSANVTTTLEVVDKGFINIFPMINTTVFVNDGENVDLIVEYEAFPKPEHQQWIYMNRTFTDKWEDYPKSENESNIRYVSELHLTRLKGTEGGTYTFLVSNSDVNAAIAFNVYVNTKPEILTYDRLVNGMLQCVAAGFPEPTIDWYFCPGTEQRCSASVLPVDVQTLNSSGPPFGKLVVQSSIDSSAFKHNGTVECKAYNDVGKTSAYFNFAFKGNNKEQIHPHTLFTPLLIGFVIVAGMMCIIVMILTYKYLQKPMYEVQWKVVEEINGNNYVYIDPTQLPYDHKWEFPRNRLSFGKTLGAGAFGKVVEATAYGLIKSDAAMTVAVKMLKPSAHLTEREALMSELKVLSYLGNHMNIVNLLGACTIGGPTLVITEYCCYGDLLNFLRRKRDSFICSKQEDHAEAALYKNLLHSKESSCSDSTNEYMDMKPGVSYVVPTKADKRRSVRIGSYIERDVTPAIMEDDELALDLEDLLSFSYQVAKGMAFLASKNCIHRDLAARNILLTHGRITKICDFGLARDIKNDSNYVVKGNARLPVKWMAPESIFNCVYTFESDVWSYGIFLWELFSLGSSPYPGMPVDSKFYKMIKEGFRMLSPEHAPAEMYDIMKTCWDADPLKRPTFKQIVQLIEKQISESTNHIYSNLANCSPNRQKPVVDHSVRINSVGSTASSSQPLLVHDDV", "experiment": "Inhibition of KIT (unknown origin) at 1 uM relative to control"}, "[15]": {"experiment": "AUC (0 to infinity) in Sprague-Dawley rat at 1 mg/kg, iv by LC-MS/MS analysis", "format": "ADME, organism-based", "parameters": "dose 1 mg/kg, time infinity, route intravenous", "details": "in vivo"}, "HCC827": {"system": "HCC827", "experiment": "Antiproliferative activity against human HCC827 cells harboring EGFR E746-A750 deletion mutant", "format": "functional, cell-based"}, "[16]": {"biological_target": "Inhibitor of nuclear factor kappa-B kinase subunit alpha (Homo sapiens) (UniProt O15111)", "experiment": "Inhibition of CHUK (unknown origin) at 1 uM relative to control"}, "[17]": {"biological_target": "Calcium/calmodulin-dependent protein kinase type II subunit beta (Homo sapiens) (UniProt Q13554)", "experiment": "Inhibition of CAMK2B (unknown origin) at 1 uM relative to control"}, "[18]": {"biological_target": "Receptor-type tyrosine-protein kinase FLT3 (Homo sapiens) (UniProt P36888)", "sequence (P36888 whole entry)": "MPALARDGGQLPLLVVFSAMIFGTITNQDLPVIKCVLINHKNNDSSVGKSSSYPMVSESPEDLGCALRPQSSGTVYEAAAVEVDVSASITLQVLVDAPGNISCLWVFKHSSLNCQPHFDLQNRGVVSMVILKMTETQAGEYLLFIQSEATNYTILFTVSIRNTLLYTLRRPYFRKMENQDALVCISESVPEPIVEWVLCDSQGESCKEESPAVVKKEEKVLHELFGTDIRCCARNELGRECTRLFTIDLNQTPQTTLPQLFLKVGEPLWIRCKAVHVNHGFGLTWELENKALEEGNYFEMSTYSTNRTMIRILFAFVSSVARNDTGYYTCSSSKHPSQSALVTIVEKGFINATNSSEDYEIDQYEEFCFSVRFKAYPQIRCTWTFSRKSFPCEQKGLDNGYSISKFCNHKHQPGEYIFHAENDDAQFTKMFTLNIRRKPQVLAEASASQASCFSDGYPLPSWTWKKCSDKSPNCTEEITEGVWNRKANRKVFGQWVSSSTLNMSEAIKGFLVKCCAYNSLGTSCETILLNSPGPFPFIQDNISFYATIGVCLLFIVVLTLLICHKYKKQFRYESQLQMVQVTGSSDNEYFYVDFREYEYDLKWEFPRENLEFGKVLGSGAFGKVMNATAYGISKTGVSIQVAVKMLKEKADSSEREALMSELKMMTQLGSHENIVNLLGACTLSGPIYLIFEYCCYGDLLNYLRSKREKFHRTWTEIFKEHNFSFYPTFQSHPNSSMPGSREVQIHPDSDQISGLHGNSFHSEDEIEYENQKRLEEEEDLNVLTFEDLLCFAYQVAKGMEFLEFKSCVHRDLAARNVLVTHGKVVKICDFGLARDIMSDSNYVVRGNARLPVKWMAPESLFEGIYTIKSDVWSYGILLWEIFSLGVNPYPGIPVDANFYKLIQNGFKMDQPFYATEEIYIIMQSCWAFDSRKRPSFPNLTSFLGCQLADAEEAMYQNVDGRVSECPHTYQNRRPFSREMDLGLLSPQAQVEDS", "experiment": "Inhibition of FLT3 (unknown origin) at 1 uM relative to control"}, "[19]": {"biological_target": "Serine/threonine-protein kinase Chk2 (Homo sapiens) (UniProt O96017)", "experiment": "Inhibition of CHEK2 (CHK2) (unknown origin) at 1 uM relative to control"}, "[20]": {"biological_target": "Tyrosine-protein kinase Lyn (Homo sapiens) (UniProt P07948)", "experiment": "Inhibition of LYN-B (unknown origin) at 1 uM relative to control"}, "[21]": {"biological_target": "Epidermal growth factor receptor (Homo sapiens, UniProt P00533, L858R)", "experiment": "Inhibition of human recombinant cytoplasmic GST-tagged EGFR L858R mutant expressed in baculovirus using TK-substrate-biotin preincubated for 15 mins followed by substrate addition measured after 60 mins by FRET-based Z'-Lyte assay"}, "NCI-H1975 [22]": {"system": "NCI-H1975", "experiment": "In vivo anti tumor activity against human NCI-H1975 cells xenografted in nude C.B-17 SCID mouse model assessed as tumor volume at 5 mg/kg, ig for 18 days measured twice a week (reference value: 948.05 mm3)", "format": "functional"}, "[23]": {"biological_target": "Tyrosine-protein kinase Fyn (Homo sapiens) (UniProt P06241)", "experiment": "Inhibition of FYN (unknown origin) at 1 uM relative to control"}, "[24]": {"biological_target": "Tyrosine-protein kinase Yes (Homo sapiens) (UniProt P07947)", "experiment": "Inhibition of YES1 (unknown origin) at 1 uM relative to control"}, "NCI-H1975 [25]": {"system": "NCI-H1975", "experiment": "In vivo anti tumor activity against human NCI-H1975 cells xenografted in nude C.B-17 SCID mouse model assessed as tumor growth inhibition at 10 mg/kg, ig for 18 days measured twice a week relative to control", "format": "functional", "details": "NCI-H1975, po, 432 h, read-out: TGI", "in_short": "as §1"}, "[26]": {"biological_target": "AMP-activated protein kinase (AMPK) alpha-1/beta-1/gamma-1 (Homo sapiens) (UniProt P54619+Q9Y478+Q13131)", "experiment": "Inhibition of AMPK A1/B1/G1 (unknown origin) at 1 uM relative to control", "format": "protein-complex assay"}, "[27]": {"biological_target": "Serine/threonine-protein kinase B-raf (Homo sapiens) (UniProt P15056)", "sequence (P15056 whole entry)": "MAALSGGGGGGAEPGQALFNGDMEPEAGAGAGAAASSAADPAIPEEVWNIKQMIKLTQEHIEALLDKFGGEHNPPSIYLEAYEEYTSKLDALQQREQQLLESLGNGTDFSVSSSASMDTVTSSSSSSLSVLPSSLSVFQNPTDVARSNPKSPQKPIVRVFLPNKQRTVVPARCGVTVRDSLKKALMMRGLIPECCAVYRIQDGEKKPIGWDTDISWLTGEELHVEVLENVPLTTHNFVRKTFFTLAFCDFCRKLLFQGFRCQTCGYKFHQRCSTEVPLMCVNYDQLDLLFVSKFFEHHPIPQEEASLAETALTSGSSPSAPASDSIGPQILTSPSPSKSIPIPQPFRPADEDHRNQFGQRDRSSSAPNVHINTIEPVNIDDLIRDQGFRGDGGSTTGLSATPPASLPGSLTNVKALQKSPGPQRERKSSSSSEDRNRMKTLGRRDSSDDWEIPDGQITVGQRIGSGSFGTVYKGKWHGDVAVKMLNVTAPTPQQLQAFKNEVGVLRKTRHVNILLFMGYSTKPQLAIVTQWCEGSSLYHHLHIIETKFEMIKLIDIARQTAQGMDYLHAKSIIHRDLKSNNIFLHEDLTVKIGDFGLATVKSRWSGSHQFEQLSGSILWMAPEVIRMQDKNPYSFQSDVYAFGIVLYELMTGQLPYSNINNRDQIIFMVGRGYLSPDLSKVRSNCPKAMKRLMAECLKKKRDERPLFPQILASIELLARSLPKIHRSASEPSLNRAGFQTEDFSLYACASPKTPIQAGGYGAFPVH", "experiment": "Inhibition of BRAF (unknown origin) at 1 uM relative to control"}, "[28]": {"biological_target": "Mitogen-activated protein kinase kinase kinase 9 (Homo sapiens) (UniProt P80192)", "sequence (P80192 whole entry, looked up)": "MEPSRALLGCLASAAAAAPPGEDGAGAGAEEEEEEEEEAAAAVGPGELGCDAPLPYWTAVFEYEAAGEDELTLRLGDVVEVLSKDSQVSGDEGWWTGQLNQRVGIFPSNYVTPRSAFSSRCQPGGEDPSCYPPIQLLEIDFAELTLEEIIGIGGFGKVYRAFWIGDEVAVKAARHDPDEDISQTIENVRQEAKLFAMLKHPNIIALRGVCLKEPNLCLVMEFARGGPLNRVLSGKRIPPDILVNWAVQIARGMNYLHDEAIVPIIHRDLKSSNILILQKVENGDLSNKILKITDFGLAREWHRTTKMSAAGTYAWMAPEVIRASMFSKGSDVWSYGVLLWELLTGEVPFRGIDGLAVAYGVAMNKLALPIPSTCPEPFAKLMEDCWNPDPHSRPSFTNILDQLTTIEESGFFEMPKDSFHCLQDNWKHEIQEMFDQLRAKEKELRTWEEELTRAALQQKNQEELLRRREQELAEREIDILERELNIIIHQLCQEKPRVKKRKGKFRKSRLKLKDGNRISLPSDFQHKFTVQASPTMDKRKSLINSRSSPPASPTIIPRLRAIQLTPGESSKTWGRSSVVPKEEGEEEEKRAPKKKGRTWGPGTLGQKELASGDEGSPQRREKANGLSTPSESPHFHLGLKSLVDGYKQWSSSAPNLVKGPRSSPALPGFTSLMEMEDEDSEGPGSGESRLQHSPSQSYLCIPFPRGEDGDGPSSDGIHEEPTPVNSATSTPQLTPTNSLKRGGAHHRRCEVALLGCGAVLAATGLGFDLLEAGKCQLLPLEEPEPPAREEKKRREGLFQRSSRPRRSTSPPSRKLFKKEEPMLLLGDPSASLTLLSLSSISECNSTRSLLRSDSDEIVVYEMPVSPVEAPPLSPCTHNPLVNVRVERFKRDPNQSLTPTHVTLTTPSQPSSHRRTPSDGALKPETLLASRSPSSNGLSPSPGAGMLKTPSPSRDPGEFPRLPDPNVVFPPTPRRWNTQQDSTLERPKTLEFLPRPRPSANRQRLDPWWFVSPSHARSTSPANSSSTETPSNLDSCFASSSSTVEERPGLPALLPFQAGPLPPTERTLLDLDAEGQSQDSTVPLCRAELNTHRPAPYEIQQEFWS", "experiment": "Inhibition of MAP3K9 (unknown origin) at 1 uM relative to control"}, "[29]": {"biological_target": "Tyrosine-protein kinase Fes/Fps (Homo sapiens) (UniProt P07332)", "experiment": "Inhibition of FES (FPS) (unknown origin) at 1 uM relative to control"}, "[30]": {"biological_target": "Receptor tyrosine-protein kinase erbB-2 (Homo sapiens) (UniProt P04626)", "experiment": "Inhibition of ERBB2 (HER2) (unknown origin) at 1 uM relative to control"}, "[31]": {"experiment": "Half life in dog liver microsomes", "format": "ADME, Canis lupus familiaris, microsome"}},
  "data": [
    {"smiles": "C=CC(=O)Nc1cc(Nc2nccc(-c3cn4c5c(cccc35)CCC4)n2)c(OC)cc1N(C)CCN(C)C", "values": [
      {"measurement": "Cmax", "setting": "[1]", "value": 111, "unit": "ng/mL"},
      {"measurement": "inhibition", "setting": "[2]", "value": 88, "unit": "%"},
      {"measurement": "inhibition", "setting": "[3]", "value": 36, "unit": "%"},
      {"measurement": "inhibition", "setting": "[4]", "value": 0, "unit": "%"},
      {"measurement": "inhibition", "setting": "[5]", "value": 8, "unit": "%"},
      {"measurement": "CLint scaled", "setting": "[6]", "value": 54, "unit": "mL/min/kg"},
      {"measurement": "inhibition", "setting": "[7]", "value": 21, "unit": "%"},
      {"measurement": "T/C", "setting": "NCI-H1975 [8]", "value": 12.1, "unit": "%"},
      {"measurement": "inhibition", "setting": "[9]", "value": 5, "unit": "%"},
      {"measurement": "half-life", "setting": "[10]", "value": 46.2, "unit": "min"},
      {"measurement": "inhibition", "setting": "[11]", "value": 80, "unit": "%"},
      {"measurement": "inhibition in vivo at 5 mg/kg", "setting": "NCI-H1975 [12]", "value": 46.8, "unit": "%"},
      {"measurement": "inhibition", "setting": "[13]", "value": 5, "unit": "%"},
      {"measurement": "inhibition", "setting": "[14]", "value": 5, "unit": "%"},
      {"measurement": "AUC(0-inf)", "setting": "[15]", "value": 194, "unit": "ng·h/mL"},
      {"measurement": "IC50", "setting": "HCC827", "value": 109, "unit": "nM"},
      {"measurement": "inhibition", "setting": "[16]", "value": 14, "unit": "%"},
      {"measurement": "inhibition", "setting": "[17]", "value": 14, "unit": "%"},
      {"measurement": "inhibition", "setting": "[18]", "value": 56, "unit": "%"},
      {"measurement": "inhibition", "setting": "[19]", "value": -2, "unit": "%"},
      {"measurement": "inhibition", "setting": "[20]", "value": 15, "unit": "%"},
      {"measurement": "IC50", "setting": "[21]", "value": "5.3 to 6", "unit": "nM"},
      {"measurement": "Activity", "setting": "NCI-H1975 [22]", "value": 527.78, "unit": "mm3"},
      {"measurement": "inhibition", "setting": "[23]", "value": 7, "unit": "%"},
      {"measurement": "inhibition", "setting": "[24]", "value": 10, "unit": "%"},
      {"measurement": "inhibition in vivo at 10 mg/kg", "setting": "NCI-H1975 [25]", "value": 83.5, "unit": "%"},
      {"measurement": "inhibition", "setting": "[26]", "value": 7, "unit": "%"},
      {"measurement": "inhibition", "setting": "[27]", "value": 20, "unit": "%"},
      {"measurement": "inhibition", "setting": "[28]", "value": 87, "unit": "%"},
      {"measurement": "inhibition", "setting": "[29]", "value": 42, "unit": "%"},
      {"measurement": "inhibition", "setting": "[30]", "value": 87, "unit": "%"},
      {"measurement": "half-life", "setting": "[31]", "value": 31.5, "unit": "min"}
    ]}
  ]
}
